30 compounds from PubChem BioAssay can be followed below.

Each structure is given as a SMILES string. Calls of active or inactive are those of the source.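 Rule for the calls, unless noted: active = mean duplicate potentiation above the buffer control mean plus 5 SD of buffer wells; inactive = the rest.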

Assay [1] in a line: thallium flux activation in parental CHO cells, counter-screen for KCNQ1 potentiator project (AID 493006;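 active = duplicate-averaged activation above buffer control mean plus 5 SD of those controls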;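 for activation: fluorescence ratio of max minus min over baseline after K+ and Tl+ depolarization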). The note with it: parental CHO-K1 cells, FluxOR thallium flux, at 10 µM; hits give high values. The procedure, abridged: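 Material: parental CHO-K1 cells, FluxOR dye-loaded; Also added: Potassium/thallium depolarization pulse; Schedule: overnight 37 °C plating, 90 min dye, 20 min dark compound; Signal: kinetic FluxOR fluorescence, 10 s baseline, 110 s after stimulus.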
On the technique in general: A counterscreen serves to expose hits that act by an unwanted route or on another target.

Assay [2] deals with Potassium voltage-gated channel subfamily KQT member 1 (Homo sapiens) (UniProt P51787). The assay is described as follows: KCNQ1 potassium channel potentiators, confirmation, FluxOR thallium flux, CHO cells, duplicates (AID 493007;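 active = potentiation averaged over duplicate wells exceeding buffer-only control mean by more than 3 SD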;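 for outcome: cells depolarized by a potassium plus thallium sulfate stimulus after compound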). The note with it: KCNQ1 cell line, FluxOR thallium flux fluorescence, at 10 µM; hits give high values, % of reference activator effect, buffer zero. The procedure, abridged:
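System: KCNQ1-expressing CHO cell line; technique: kinetic thallium influx fluorescence with FluxOR dye, 10 s baseline, 110 s post-stimulus; timing: dye 90 min then compound 20 min, both at room temperature; controls: buffer-only wells as 0% and R-L3 activator as 100%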

The target of assay [3] is Potassium voltage-gated channel subfamily KQT member 2 (Rattus norvegicus) (UniProt O88943). The assay is described as follows: rat KCNQ2 channel potentiation, selectivity assay for KCNQ1 potentiator project, KCNQ2-CHO-K1 cells (AID 493009).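 Note: assay conditions were tuned for KCNQ1 rather than KCNQ2 modulators; signal is max minus min fluorescence divided by baseline after thallium stimulus.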 The note with it: FluxOR thallium flux fluorescence, at 10 µM; hits give high values, scaled: buffer 0, activator control 100.
The target in assay [4] is Potassium voltage-gated channel subfamily KQT member 1 (Homo sapiens) (UniProt P51787). The assay is described as follows: KCNQ1 channel current potentiators, confirmation, orthogonal assay for KCNQ1 potentiator project, IonWorks patch clamp, KCNQ1-CHO cells (AID 493184;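 active = current rise at least 3 SD above the untreated control mean in each of two repeat wells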;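 for current potentiation: percent change of the same well's current before compound addition so 0% = no change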). The note with it: automated patch clamp current, at 10 µM; hits give high values. The essentials: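 Test system: KCNQ1-expressing CHO cells. Medium: pH 7.4 external bath. Probe or stimulus: voltage step from -90 mV holding to +40 mV, 2,000 ms. Compound: 10 µM final, single point. Detection: automated perforated-patch electrophysiology. Read-out: percent current increase versus pre-compound level. Repeats: two replicates.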
(In general: Patch clamp records ionic current or voltage across a cell membrane.)

Potassium voltage-gated channel subfamily KQT member 1 (Homo sapiens), sequence (P51787 whole entry, looked up): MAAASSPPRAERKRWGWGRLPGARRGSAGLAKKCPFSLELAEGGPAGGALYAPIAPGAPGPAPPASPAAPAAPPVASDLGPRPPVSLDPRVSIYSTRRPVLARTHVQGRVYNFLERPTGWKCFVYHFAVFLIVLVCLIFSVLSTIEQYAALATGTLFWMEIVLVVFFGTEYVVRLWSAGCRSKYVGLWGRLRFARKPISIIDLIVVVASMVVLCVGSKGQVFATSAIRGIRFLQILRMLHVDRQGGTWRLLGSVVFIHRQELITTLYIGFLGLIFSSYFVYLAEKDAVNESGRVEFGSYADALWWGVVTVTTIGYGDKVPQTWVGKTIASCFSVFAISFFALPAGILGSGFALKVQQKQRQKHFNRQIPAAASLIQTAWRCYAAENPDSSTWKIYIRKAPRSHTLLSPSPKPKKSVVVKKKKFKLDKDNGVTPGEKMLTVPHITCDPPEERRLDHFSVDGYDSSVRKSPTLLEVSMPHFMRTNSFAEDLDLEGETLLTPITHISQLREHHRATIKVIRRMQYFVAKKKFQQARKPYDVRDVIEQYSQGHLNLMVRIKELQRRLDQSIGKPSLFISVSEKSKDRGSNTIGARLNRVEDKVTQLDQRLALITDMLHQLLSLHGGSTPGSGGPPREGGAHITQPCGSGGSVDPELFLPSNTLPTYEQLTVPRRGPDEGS
Potassium voltage-gated channel subfamily KQT member 2 (Rattus norvegicus), sequence (O88943 whole entry, looked up): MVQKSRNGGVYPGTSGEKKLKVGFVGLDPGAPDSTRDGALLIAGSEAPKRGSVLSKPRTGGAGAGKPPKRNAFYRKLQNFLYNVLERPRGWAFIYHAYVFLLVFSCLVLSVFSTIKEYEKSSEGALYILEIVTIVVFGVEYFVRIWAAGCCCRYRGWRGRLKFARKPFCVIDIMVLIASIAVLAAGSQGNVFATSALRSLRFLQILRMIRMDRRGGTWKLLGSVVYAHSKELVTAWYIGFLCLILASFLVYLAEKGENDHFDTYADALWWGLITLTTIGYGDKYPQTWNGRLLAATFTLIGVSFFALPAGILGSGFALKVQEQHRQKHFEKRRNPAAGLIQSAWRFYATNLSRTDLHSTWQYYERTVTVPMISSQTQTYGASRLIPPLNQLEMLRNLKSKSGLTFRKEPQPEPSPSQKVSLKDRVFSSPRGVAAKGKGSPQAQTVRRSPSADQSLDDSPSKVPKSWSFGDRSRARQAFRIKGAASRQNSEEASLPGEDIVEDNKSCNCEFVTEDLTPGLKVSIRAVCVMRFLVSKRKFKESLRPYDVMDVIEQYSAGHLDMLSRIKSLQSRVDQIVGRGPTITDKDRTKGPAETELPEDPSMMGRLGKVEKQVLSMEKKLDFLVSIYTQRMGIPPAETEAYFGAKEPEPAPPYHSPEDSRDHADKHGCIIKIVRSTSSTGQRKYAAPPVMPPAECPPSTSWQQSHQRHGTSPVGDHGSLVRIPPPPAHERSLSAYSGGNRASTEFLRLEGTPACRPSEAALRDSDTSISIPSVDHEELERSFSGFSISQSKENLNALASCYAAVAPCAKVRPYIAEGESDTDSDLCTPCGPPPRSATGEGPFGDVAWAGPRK

As to `CCCn1c(N)c(C(=O)CSc2nc(C)nc3sc(C)c(C)c23)c(=O)[nH]c1=O`, the activation in assay [1] was 166% (active). In addition, the potentiation in assay [2] was 23% (active); in assay [3], 194% (active). In addition, in assay [4], the outcome was inactive.
On to `O=c1c(Cl)c(Cl)cnn1Cc1nnc(-c2ccccc2Br)o1`, for which the result in assay [1], in assay [2] and in assay [3] was inactive. Moreover, the current potentiation in assay [4] was 14.7% (active).
In the case of `COc1ccc(N2CCN(S(=O)(=O)c3ccc(OC)c(C(=O)N4CCCCC4)c3)CC2)cc1`, the result in assay [1], in assay [2], in assay [3] and in assay [4] was inactive.
For the compound `COc1cccc(NC(=O)c2cncs2)c1`, the outcome in assay [1], in assay [2], in assay [3] and in assay [4] was inactive.
For the compound `Cc1cc(Cl)c(S(=O)(=O)Nc2ccc3c(c2)OCO3)cc1OCC(N)=O`, the outcome in assay [1], in assay [2], in assay [3] and in assay [4] was inactive.
For `CN(C)CCCN1c2ccccc2Sc2ccc(Cl)cc21`, the outcome in assay [1], in assay [2], in assay [3] and in assay [4] was inactive.
Consider `Cc1ccc(C(=O)CC(=O)c2cccc(F)c2)c(O)c1`, for which the activation in assay [1] was 156% (active). Also, the potentiation is 35% (active) in assay [2] and 150% (active) in assay [3]. The result in assay [4] was inactive.
As for `O=C(NC(=S)N1CCN(c2ccc(F)cc2)CC1)c1cccs1`, the activation in assay [1] was 274% (active). For the same compound, the values for the potentiation in assay [2] and in assay [3] were 84.5% (active) and 338% (active), respectively. Besides, the result in assay [4] was inactive.
Consider `CC(C)C(=O)Nc1c(O)c2ccccc2[nH]c1=O`, for which the result in assay [1], in assay [2], in assay [3] and in assay [4] was inactive.
Consider `Cn1nnnc1SCC(=O)NCc1ccc2c(c1)OCO2`, for which the outcome in assay [1], in assay [2], in assay [3] and in assay [4] was inactive.
As to `Oc1ccc2ccccc2c1N=Nc1nccs1`, in assay [1], the activation was 328% (active). Moreover, the figures for the potentiation in assay [2] and in assay [3] were 258% (active) and 426% (active), respectively. Besides, the result in assay [4] was inactive.
For `CCOC(=O)c1c(C)[nH]c(C(=O)Cn2nnc(-c3ccccc3Cl)n2)c1C`, the result in assay [1], in assay [2], in assay [3] and in assay [4] was inactive.
As to `O=C1CN(c2nc(-c3cccs3)nc3sc4c(c23)CCCC4)CCN1`, in assay [1], the activation was 259% (active). Also, the potentiation in assay [2] is 415% (active); in assay [3] it was 492% (active). The result in assay [4] was inactive.
For `CCCCCn1c(=O)c2ccccc2n2c(=S)[nH]nc12`, in that order: 152% (active), 39% (active), 158% (active) and “inactive”.
For `COc1ccccc1-c1cc(C(=O)Nc2cccnc2)no1`, in that order: 314% (active), 112% (active), 398% (active) and “inactive”.
As to `Oc1oc(-c2cccc3ccccc23)nc1/C=N/c1nccs1`, the result in assay [1] and in assay [4] was inactive. Besides, the results for the potentiation in assay [2] and in assay [3] were 48.5% (active) and 164% (active), respectively.
In the case of `CC(C)C(NC(=O)Nc1ccccc1)C(=O)Nc1cccc(S(=O)(=O)N(C)C)c1` (stereo not given), in assay [1], the activation was 232% (active). For the same compound, the potentiation was 67.5% (active) in assay [2] and 232% (active) in assay [3]. Besides, the result in assay [4] was inactive.
For `O=C(NC(=S)Nc1ccccc1N1CCCCC1)c1cccs1`, the activation in assay [1] is 212% (active). For the same compound, the potentiation in assay [2] is 133% (active); in assay [3], 234% (active). The result in assay [4] was inactive.
Consider `CCOC(=O)c1cc2c(=O)n3ccccc3nc2n(CCCOC)c1=NC(=O)c1ccncc1`, for which the result in assay [1], in assay [2], in assay [3] and in assay [4] was inactive.
As for `O=C(NCc1ccco1)c1ccc(=O)oc1`, the outcome in assay [1], in assay [2], in assay [3] and in assay [4] was inactive.
Take `CCOC(=O)Cn1c(=N)n(CCOc2ccc(Br)cc2)c2ccccc21`: the result in assay [1], in assay [2], in assay [3] and in assay [4] was inactive.
On to `COc1ccccc1NC(=O)CCN1CCN(c2ccc(Cl)cc2)CC1`, for which the outcome in assay [1], in assay [2], in assay [3] and in assay [4] was inactive.
`CC1=C(C)/C(=N\OS(=O)(=O)c2ccccc2)C=CC1=O`: the outcome in assay [1], in assay [2], in assay [3] and in assay [4] was inactive.
For `COCCn1c(=S)[nH]c2sc3c(c2c1=O)CCCC3`, the activation in assay [1] is 325% (active). For the same compound, the potentiation was 106% (active) in assay [2] and 312% (active) in assay [3]. For the same compound, the outcome in assay [4] was inactive.
Regarding `COCCCn1c(=S)[nH]c2sc3c(c2c1=O)CCCC3`, the activation in assay [1] was 366% (active). In addition, the potentiation in assay [2] was 138% (active); in assay [3] it was 346% (active). In addition, the result in assay [4] was inactive.
For `O=C(Nc1nc2c(Br)cc(Br)cc2c(=O)s1)C1CCC1`, in that order: 192% (active), 29% (active), 176% (active) and “inactive”.
For `C/C(=C/CCC(C)[C@H]1CC[C@@]2(C)C3=C(CC[C@]12C)[C@@]1(C)CCC(=O)C(C)(C)[C@@H]1CC3)C(=O)O` (stereo not given in full), in that order: 829% (active), 298% (active), 680% (active) and “inactive”.
In the case of `N=c1sccn1CC(=O)Nc1cc(Cl)ccc1Oc1ccccc1`, the result in assay [1], in assay [2], in assay [3] and in assay [4] was inactive.
As for `CC(C)(C)C(=O)NC1CC2CCCC(C1)N2C(=O)Nc1ccccc1` (stereo not given), the outcome in assay [1], in assay [2], in assay [3] and in assay [4] was inactive.
On to `Cc1cc(C)c(NC(=O)c2cn3c4c(c(N5CCN(C)CC5)c(F)cc4c2=O)OCC3C)c(C)c1` (stereo not given), for which the result in assay [1], in assay [2], in assay [3] and in assay [4] was inactive.
